Data: ChEMBL document CHEMBL1122008, “Lipophilic 5'-(alkyl phosphate) esters of 1-beta-D-arabinofuranosylcytosine and its N4-acyl and 2,2'-anhydro-3'-O-acyl derivatives as potential prodrugs” (1982)

Experiments:
Type in all cases: functional
Mus musculus [1] = experiment: Antitumor activity against L1210 leukemia in mice (Average 7-day weight change (%)) at the dose of 200 mg/kg
Summary of the method: (§1)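 Male B6D2F1J mice, groups of five to nine, inoculated ip with 10^5 L1210 cells on day 0. Drug treatment started day 1 on qd×5 or q4d(2,6) schedule. Vehicles: ara-C in sterile water; the n-butyl phosphate ester in 0.05 M pH 7.4 potassium phosphate buffer; others as suspensions in 0.4% Tween 80/0.5% low-density CMC/0.9% benzyl alcohol/0.9% saline. Mice weighed days 1 and 7; 7-day weight change given as g/mouse and %.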

Mus musculus [2] = experiment: Antitumor activity against L1210/ara-C leukemia in mice (Average 7-day weight change (%)) at the dose of 1000 mg/kg
Summary of the method: (§2)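 Male B6D2F1J mice (5–9 per group) were given 10^5 L1210/ara-C cells i.p. on day 0, with treatment from day 1 on qd×5 or q4d(2,6). Vehicles were sterile water, pH 7.4 0.05 M phosphate buffer, or a Tween 80/CMC/benzyl alcohol saline suspension. Weights were taken on days 1 and 7; change is expressed in g/mouse and as a percentage.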

Mus musculus [3] = experiment: Antitumor activity against L1210 leukemia in mice (Average 7-day weight change) at the dose of 50 mg/kg; summary of the method: as §1
Mus musculus [4] = experiment: Antitumor activity against L1210/ara-C leukemia in mice (Average weight per mouse on day 1.) at the dose of 500 mg/kg
Summary of the method: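 Male B6D2F1J mice, groups of 5–9, inoculated ip with 10^5 L1210/ara-C cells on day 0. Dosing began day 1 on a qd×5 or q4d(2,6) schedule. Ara-C was given in sterile water, the n-butyl phosphate ester in 0.05 M pH 7.4 potassium phosphate buffer, and others as suspensions in 0.4% Tween 80/0.5% CMC/0.9% benzyl alcohol/0.9% saline. Mice were weighed on days 1 and 7; 7-day change given in g and %.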

Mus musculus [5] = experiment: Antitumor activity against L1210 leukemia in mice (Percent increase in life span.) at the dose of 50 mg/kg
Summary of the method: (§3)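 Male B6D2F1J mice, groups of 5–9, inoculated ip with 10^5 L1210 cells on day 0. Dosing starts day 1 on a qd×5 or q4d(2,6) schedule. Vehicles are sterile water, pH 7.4 0.05 M potassium phosphate buffer, or 0.4% Tween 80/0.5% CMC/0.9% benzyl alcohol/0.9% saline. %ILS = (T/C − 1)×100 from median survival. Weights taken days 1 and 7.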

Mus musculus [6] = experiment: Antitumor activity against L1210 leukemia in mice (Average 7-day weight change) at the dose of 1000 mg/kg; summary of the method: as §1
Mus musculus [7] = experiment: Antitumor activity against L1210 leukemia in mice (Percent increase in life span.) at the dose of 100 mg/kg; summary of the method: as §3
Mus musculus [8] = experiment: Antitumor activity against L1210/ara-C leukemia in mice (Average 7-day weight change) at the dose of 100 mg/kg; summary of the method: as §2
Mus musculus [9] = experiment: Antitumor activity against L1210/ara-C leukemia in mice (Average 7-day weight change) at the dose of 1000 mg/kg; summary of the method: as §2
Mus musculus [10] = experiment: Antitumor activity against L1210/ara-C leukemia in mice (Average 7-day weight change (%)) at the dose of 500 mg/kg; summary of the method: as §2
Mus musculus [11] = experiment: Antitumor activity against L1210 leukemia in mice (Average 7-day weight change (%)) at the dose of 100 mg/kg; summary of the method: as §1
Mus musculus [12] = experiment: Antitumor activity against L1210 leukemia in mice (Average weight per mouse on day 1.) at the dose of 1000 mg/kg
Summary of the method: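 Male B6D2F1J mice (5–9 per group) received 10^5 L1210 cells i.p. on day 0 and drug from day 1, given qd×5 or q4d(2,6). Vehicles were sterile water, 0.05 M potassium phosphate pH 7.4, or 0.4% Tween 80/0.5% CMC/0.9% benzyl alcohol/0.9% saline. Read-out is average body weight per mouse (g) on day 1.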

Mus musculus [13] = experiment: Antitumor activity against L1210/ara-C leukemia in mice (Average 7-day weight change (%)) at the dose of 200 mg/kg; summary of the method: as §2

## Nc1ccn([C@@H]2O[C@H](CO)[C@@H](O)[C@@H]2O)c(=O)n1 [CYTARABINE]
Mus musculus [1]
  Weight change: -7%
Mus musculus [2]
  Weight change: 11%
Mus musculus [3]
  Weight change: 0.2 g mouse-1
Mus musculus [4]
  Average weight: 20.2 g mouse-1
Mus musculus [5]
  ILS at 50 mg/kg: 75%
Mus musculus [6]
  Weight change: 0.8 g mouse-1
Mus musculus [7]
  ILS at 100 mg/kg: 100%
Mus musculus [8]
  Weight change: -1.1 g mouse-1
Mus musculus [9]
  Weight change: 2.4 g mouse-1
Mus musculus [10]
  Weight change: 19%
Mus musculus [11]
  Weight change: -5%
Mus musculus [12]
  Average weight: 24 g mouse-1
Mus musculus [13]
  Weight change: -14%
